Experimental data as given in ChEMBL document CHEMBL1955865, “Synthesis of novel spirooxindole derivatives by one pot multicomponent reaction and their antimicrobial activity” (2012).
Values after ≈ are worked out from the molar mass of the structure shown.

What was measured:
[1] = Antifungal activity against Malassezia pachydermatis at 1000 ug/disc after 48 hrs by disc diffusion assay; format: functional
Procedure, shortened: (§1)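 Fungal disc diffusion with inoculum from SDA spores (filamentous) or SDB culture (yeast). Test cultures were swabbed on agar, and discs at 1000 µg/disc were left 30 min at room temperature, with a solvent negative control. Plates were incubated 48 h at 27 °C. Zone of inhibition was measured in mm, and the experiment was repeated twice.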

[2] = system: Candida albicans; assay: Antifungal activity against Candida albicans MTCC 227 at 1000 ug/disc after 48 hrs by disc diffusion assay; format: functional; conditions: MTCC 227, 48 h, read-out: IZ; procedure, shortened: as §1
[3] = system: Botrytis cinerea; assay: Antifungal activity against Botrytis cinerea at 1000 ug/disc after 48 hrs by disc diffusion assay; format: functional; conditions: read-out: IZ; procedure, shortened: as §1
[4] = system: Staphylococcus aureus; assay: Antibacterial activity against Staphylococcus aureus MTCC 96 after 24 hrs by twofold serial dilution method; format: functional; conditions: MTCC 96, 24 h
Procedure, shortened: (§2)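 Bacteria grown in Mueller Hinton broth for 24 h at 37 °C and diluted to about 10^4 CFU/ml. Compound in 2% DMSO was serially diluted two-fold (1000 to 15.62 µg/ml) in medium in 96-well plates and inoculated. Plates were incubated 24 h at 37 °C. 5 µl of broth was spotted onto MHA, and MIC was taken as the lowest concentration with no visible growth on agar.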

[5] = system: Staphylococcus aureus; assay: Antibacterial activity against methicillin-resistant Staphylococcus aureus after 24 hrs by twofold serial dilution method; format: functional
Procedure, shortened: (§3)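 Broth microdilution in MHB following the standard bacterial reference method. Compound was dissolved in DMSO (2%) and serially diluted two-fold from 1000 to 15.62 µg/ml in 96-well plates, with an inoculum of about 10^4 CFU/ml. Streptomycin and ciprofloxacin were positive controls. After 24 h at 37 °C, 5 µl of broth was subcultured on MHA. MIC was the lowest concentration without visible growth on agar.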

[6] = system: Micrococcus luteus; assay: Antibacterial activity against Micrococcus luteus after 24 hrs by twofold serial dilution method; format: functional; procedure, shortened: as §2
[7] = system: Klebsiella aerogenes; assay: Antibacterial activity against Enterobacter aerogenes MTCC 111 after 24 hrs by twofold serial dilution method; format: functional; conditions: MTCC 111, 24 h; procedure, shortened: as §2
[8] = system: Proteus vulgaris; assay: Antibacterial activity against Proteus vulgaris MTCC 1771 after 24 hrs by twofold serial dilution method; format: functional; conditions: MTCC 1771, 24 h; procedure, shortened: as §2
[9] = system: Klebsiella pneumoniae; assay: Antibacterial activity against Klebsiella pneumoniae MTCC 109 after 24 hrs by twofold serial dilution method; format: functional; conditions: MTCC 109, 24 h; procedure, shortened: as §2
[10] = system: Salmonella typhimurium; assay: Antibacterial activity against Salmonella Typhimurium MTCC 1251 after 24 hrs by two-fold serial dilution method; format: functional, Salmonella enterica subsp. enterica serovar Typhimurium; conditions: Salmonella enterica, MTCC 1251, 24 h; procedure, shortened: as §2
[11] = system: Salmonella enterica subsp. enterica serovar Paratyphi B; assay: Antibacterial activity against Salmonella paratyphi B after 24 hrs by twofold serial dilution method; format: functional; procedure, shortened: as §3
[12] = Antifungal activity against Malassezia pachydermatis after 48 to 72 hrs by twofold serial dilution method; format: functional
Procedure, shortened: (§4)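 Broth two-fold serial dilution, 1000 to 15.62 µg/ml, with compound dissolved in 2% DMSO, in 96-well plates. Filamentous fungal spores came from 10-day SDA slants at 28 °C, and yeast from SDB grown 48 h at 28 °C. Incubation was 48-72 h at 28 °C. MIC was the lowest concentration with no visible fungal growth.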

[13] = system: Candida albicans; assay: Antifungal activity against Candida albicans MTCC 227 after 48 to 72 hrs by twofold serial dilution method; format: functional; procedure, shortened: as §4
[14] = system: Botrytis cinerea; assay: Antifungal activity against Botrytis cinerea after 48 to 72 hrs by twofold serial dilution method; format: functional; procedure, shortened: as §4
[15] = system: Staphylococcus aureus; assay: Antibacterial activity against Staphylococcus aureus MTCC 96 at 1000 ug/disc after 24 hrs by disc diffusion assay; format: functional; conditions: MTCC 96, 24 h, read-out: IZ
Procedure, shortened: (§5)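 Disc diffusion on Mueller Hinton agar. Cultures (about 10^4 CFU/ml) were swabbed on and dried 10 min. Discs loaded at 1000 µg/disc were left 30 min at room temperature for diffusion, with a solvent negative control. Plates were incubated 24 h at 37 °C. Inhibition zones were measured in mm, and the experiment was done twice.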

[16] = system: Staphylococcus aureus; assay: Antibacterial activity against methicillin-resistant Staphylococcus aureus at 1000 ug/disc after 24 hrs by disc diffusion assay; format: functional; conditions: read-out: IZ
Procedure, shortened: (§6)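 Disc diffusion on Mueller Hinton agar. Bacteria were grown 24 h at 37 °C in MHB and diluted to about 10^4 CFU/ml, swabbed onto plates and dried 10 min. Discs were loaded at 1000 μg/disc and held 30 min at room temperature for diffusion. Solvent served as negative control. After 24 h at 37 °C, inhibition zones were read in mm; run twice.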

[17] = system: Micrococcus luteus; assay: Antibacterial activity against Micrococcus luteus at 1000 ug/disc after 24 hrs by disc diffusion assay; format: functional; conditions: read-out: IZ; procedure, shortened: as §5
[18] = system: Klebsiella aerogenes; assay: Antibacterial activity against Enterobacter aerogenes MTCC 111 at 1000 ug/disc after 24 hrs by disc diffusion assay; format: functional; conditions: MTCC 111, 24 h, read-out: IZ; procedure, shortened: as §5
[19] = system: Proteus vulgaris; assay: Antibacterial activity against Proteus vulgaris MTCC 1771 at 1000 ug/disc after 24 hrs by disc diffusion assay; format: functional; conditions: MTCC 1771, 24 h, read-out: IZ; procedure, shortened: as §5
[20] = system: Klebsiella pneumoniae; assay: Antibacterial activity against Klebsiella pneumoniae MTCC 109 at 1000 ug/disc after 24 hrs by disc diffusion assay; format: functional; conditions: MTCC 109, 24 h, read-out: IZ; procedure, shortened: as §5
[21] = system: Salmonella typhimurium; assay: Antibacterial activity against Salmonella Typhimurium MTCC 1251 at 1000 ug/disc after 24 hrs by disc diffusion assay; format: functional, Salmonella enterica subsp. enterica serovar Typhimurium; conditions: Salmonella enterica, MTCC 1251, 24 h; read-out: IZ; procedure, shortened: as §5
[22] = system: Salmonella enterica subsp. enterica serovar Paratyphi B; assay: Antibacterial activity against Salmonella paratyphi B at 1000 ug/disc after 24 hrs by disc diffusion assay; format: functional; conditions: read-out: IZ; procedure, shortened: as §6

SMILES | inhibition zone (IZ) [1] [mm] | zone of inhibition at 1000 µg/disc [2] [mm] | zone of inhibition at 1000 µg/disc [3] [mm] | MIC [4] [mg/L] | MIC [5] [mg/L] | MIC [6] [mg/L] | MIC [7] [mg/L] | MIC [8] [mg/L] | MIC [9] [mg/L] | MIC [10] [mg/L] | MIC [11] [mg/L] | MIC [12] [mg/L] | MIC [13] [mg/L] | MIC [14] [mg/L] | zone of inhibition at 1000 µg/disc [15] [mm] | zone of inhibition at 1000 µg/disc [16] [mm] | zone of inhibition at 1000 µg/disc [17] [mm] | zone of inhibition at 1000 µg/disc [18] [mm] | zone of inhibition at 1000 µg/disc [19] [mm] | zone of inhibition at 1000 µg/disc [20] [mm] | further results
Cc1ccc2c(c1)C1(C(=O)N2)C2=C(CN1C)C(=O)c1ccccc1C2=O (centres undefined) | 12 | 8 | 9 | 31.2 (≈ 90.7 µM) | 125 (≈ 363 µM) | 62.5 (≈ 181 µM) | 125 (≈ 363 µM) | 250 (≈ 726 µM) | 62.5 (≈ 181 µM) | 250 (≈ 726 µM) | 125 (≈ 363 µM) | 125 (≈ 363 µM) | 250 (≈ 726 µM) | 250 (≈ 726 µM) | 15 | 12 | 13 | 13 | 9 | 13 | zone of inhibition at 1000 µg/disc [21]: 12 mm; zone of inhibition at 1000 µg/disc [22]: 11 mm
Cc1ccc2c(c1)C1(C(=O)N2C)C2=C(CN1C)C(=O)c1ccccc1C2=O (centres undefined) | 10 | 12 | 11 | 15.6 (≈ 43.6 µM) | 125 (≈ 349 µM) | 125 (≈ 349 µM) | 62.5 (≈ 174 µM) | 125 (≈ 349 µM) | 250 (≈ 698 µM) | 15.6 (≈ 43.6 µM) | 500 (≈ 1400 µM) | 500 (≈ 1400 µM) | 250 (≈ 698 µM) | 250 (≈ 698 µM) | 22 | 14 | 15 | 17 | 16 | 13 | zone of inhibition at 1000 µg/disc [21]: 22 mm; zone of inhibition at 1000 µg/disc [22]: 8 mm
